The values below come from ChEMBL document CHEMBL1287779, “Indium(III) chloride catalyzed three-component coupling reaction: a novel synthesis of 2-substituted aryl(indolyl)kojic acid derivatives as potent antifungal and antibacterial agents” (2010).

Assay type in all cases: functional
For test [1], the system named is Candida albicans. Kind of test: Antifungal activity against Candida albicans MTCC 227 assessed as zone of inhibition at 150 ug by agar well diffusion method. The note with it: read-out: IZ. The method, boiled down:
(§1)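 Agar well diffusion on potato dextrose agar. Plates were spread with 0.5 mL of a week-old culture of the test organism, and 6 mm wells were cut with a cork borer. Compounds were dissolved in DMSO at different concentrations and added to the wells, with controls included. Plates were held at 27 °C for 48 h, and inhibition zone diameters were read in mm. Three to four replicates per treatment.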
On the technique in general: A growth-free zone around the sample is the usual read-out of agar diffusion tests.

Test [2] concerns Diutina rugosa. Kind of test: Antifungal activity against Candida rugosa NCIM 3462 assessed as zone of inhibition at 100 ug by agar well diffusion method. Particulars: read-out: IZ. The procedure, abridged:
as §1

The test system of test [3] is Saccharomyces cerevisiae. In words: Antifungal activity against Saccharomyces cerevisiae MTCC 36 assessed as zone of inhibition at 150 ug by agar well diffusion method. The note with it: read-out: IZ. The procedure, abridged:
as §1

Test [4] has as its system Rhizopus arrhizus. Kind of test: Antifungal activity against Rhizopus oryzae MTCC 262 assessed as zone of inhibition at 100 ug by agar well diffusion method. The note with it: read-out: IZ. The method, boiled down:
as §1

In test [5] the test system is Aspergillus niger. In words: Antifungal activity against Aspergillus niger MTCC 282 assessed as zone of inhibition at 150 ug by agar well diffusion method. The note with it: read-out: IZ. The method, boiled down:
as §1

In another test the test system is Escherichia coli. In words: Antibacterial activity against Escherichia coli MTCC 443 by broth dilution method. The method, boiled down:
(§2)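 MIC determined by broth dilution following NCCL standards. Penicillin and streptomycin were tested in parallel under identical conditions.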
(In general: Dilution methods test growth across graded concentrations, often in twofold steps.)

Test [6] has as its system Staphylococcus epidermidis. Kind of test: Antibacterial activity against Staphylococcus epidermidis MTCC 2639 by broth dilution method. The method, boiled down: as §2
The subject of the next test is Bacillus subtilis. In words: Antibacterial activity against Bacillus subtilis MTCC 441 by broth dilution method. The method, boiled down: as §2
Test [7] concerns Candida albicans. In words: Antifungal activity against Candida albicans MTCC 227 assessed as zone of inhibition at 100 ug by agar well diffusion method. The note with it: read-out: IZ. The method, boiled down: as §1
Test [8] concerns Saccharomyces cerevisiae. Kind of test: Antifungal activity against Saccharomyces cerevisiae MTCC 36 assessed as zone of inhibition at 100 ug by agar well diffusion method. Particulars: read-out: IZ. The method, boiled down: as §1
For another test, the system named is Pseudomonas aeruginosa. Kind of test: Antibacterial activity against Pseudomonas aeruginosa MTCC 741 by broth dilution method. The method, boiled down:
as §2

Test [9] concerns Rhizopus arrhizus. In words: Antifungal activity against Rhizopus oryzae MTCC 262 assessed as zone of inhibition at 150 ug by agar well diffusion method. The note with it: read-out: IZ. The procedure, abridged: as §1
The test system of test [10] is Diutina rugosa. Kind of test: Antifungal activity against Candida rugosa NCIM 3462 assessed as zone of inhibition at 150 ug by agar well diffusion method. The note with it: read-out: IZ. The procedure, abridged: as §1
For test [11], the system named is Aspergillus niger. In words: Antifungal activity against Aspergillus niger MTCC 282 assessed as zone of inhibition at 100 ug by agar well diffusion method. The note with it: read-out: IZ. The method, boiled down:
as §1

In the next test the test system is Klebsiella pneumoniae. Kind of test: Antibacterial activity against Klebsiella pneumoniae MTCC 618 by broth dilution method. The procedure, abridged:
as §2

The subject of another test is Staphylococcus aureus. In words: Antibacterial activity against Staphylococcus aureus MTCC 96 by broth dilution method. The method, boiled down: as §2

Converted amounts (≈) assume the structure as drawn.

Usually MIC stands for the smallest concentration in the dilution series that meets the test's criterion for growth inhibition.

`O=c1cc(CO)oc(C(c2ccccc2)c2c[nH]c3ccccc23)c1O` (centres undefined): the zone of inhibition at 150 µg/disc was 0 mm with Candida albicans [1]; 0 mm with Saccharomyces cerevisiae [3]; 14 mm with Aspergillus niger [5]; 0 mm with Rhizopus arrhizus [9]; 9 mm in the test with Diutina rugosa [10]. In addition, the zone of inhibition at 100 µg/disc is 6 mm in the test with Diutina rugosa [2]; 0 mm in the test on Rhizopus arrhizus [4]; 0 mm in the test with Candida albicans [7]; 0 mm in the test on Saccharomyces cerevisiae [8]; 10 mm in the test with Aspergillus niger [11]. Also, the MIC against Escherichia coli turned out to be 150 µg/mL (≈ 432 µM); in [6], 150 µg/mL (≈ 432 µM); in the test on Bacillus subtilis, 150 µg/mL (≈ 432 µM); with Pseudomonas aeruginosa, 150 µg/mL (≈ 432 µM); against Klebsiella pneumoniae it was 75 µg/mL (≈ 216 µM); against Staphylococcus aureus, 150 µg/mL (≈ 432 µM).
Turning to `COc1ccc(C(c2oc(CO)cc(=O)c2O)c2c(C)[nH]c3ccccc23)cc1` (centres undefined), the zone of inhibition at 150 µg/disc in the test on Candida albicans [1], with Saccharomyces cerevisiae [3], with Aspergillus niger [5], in the test with Rhizopus arrhizus [9] and with Diutina rugosa [10] was 0 mm throughout. Moreover, the zone of inhibition at 100 µg/disc in the test with Diutina rugosa [2], in the test on Rhizopus arrhizus [4], with Candida albicans [7], in the test with Saccharomyces cerevisiae [8] and with Aspergillus niger [11] was 0 mm each time. The MIC (against Escherichia coli; in test [6]; with Bacillus subtilis; in the test on Pseudomonas aeruginosa; with Klebsiella pneumoniae; with Staphylococcus aureus) was 150 µg/mL (≈ 383 µM) each time.
As for `COc1ccc(C(c2oc(CO)cc(=O)c2O)c2c(-c3ccccc3)[nH]c3ccccc23)cc1` (centres undefined), the zone of inhibition at 150 µg/disc in the test on Candida albicans [1] was found to be 12 mm; in the test on Saccharomyces cerevisiae [3], 14 mm; with Aspergillus niger [5] it was 14 mm; in the test with Rhizopus arrhizus [9], 0 mm; with Diutina rugosa [10], 14 mm. In addition, the zone of inhibition at 100 µg/disc was found to be 10 mm in the test on Diutina rugosa [2]; 0 mm in the test with Rhizopus arrhizus [4]; 9 mm in the test with Candida albicans [7]; 9 mm in the test on Saccharomyces cerevisiae [8]; 10 mm with Aspergillus niger [11]. The MIC was 75 µg/mL (≈ 165 µM) with Escherichia coli; 150 µg/mL (≈ 331 µM) in test [6]; 150 µg/mL (≈ 331 µM) against Bacillus subtilis; 75 µg/mL (≈ 165 µM) in the test on Pseudomonas aeruginosa; 150 µg/mL (≈ 331 µM) in the test on Klebsiella pneumoniae; 37.5 µg/mL (≈ 82.7 µM) in the test on Staphylococcus aureus.
`COc1ccc(C(c2oc(CO)cc(=O)c2O)c2c[nH]c3ccc(Cl)cc23)cc1` (centres undefined): the zone of inhibition at 150 µg/disc with Candida albicans [1] worked out at 16 mm; with Saccharomyces cerevisiae [3], 21 mm; in the test on Aspergillus niger [5] it was 20 mm; in the test with Rhizopus arrhizus [9], 0 mm; in the test on Diutina rugosa [10], 0 mm. Further, the zone of inhibition at 100 µg/disc in the test with Diutina rugosa [2] was found to be 0 mm; with Rhizopus arrhizus [4], 0 mm; with Candida albicans [7], 11 mm; with Saccharomyces cerevisiae [8] it was 16 mm; in the test with Aspergillus niger [11], 14 mm. The MIC in the test with Escherichia coli stood at 4.68 µg/mL (≈ 11.4 µM); in test [6] it was 150 µg/mL (≈ 364 µM); against Bacillus subtilis, 150 µg/mL (≈ 364 µM); against Pseudomonas aeruginosa, 4.68 µg/mL (≈ 11.4 µM); against Klebsiella pneumoniae it was 18.8 µg/mL (≈ 45.5 µM); in the test on Staphylococcus aureus, 2.34 µg/mL (≈ 5.68 µM).
Regarding `O=c1cc(CO)oc(C(c2ccccc2O)c2c(-c3ccccc3)[nH]c3ccccc23)c1O` (centres undefined), the zone of inhibition at 150 µg/disc in the test on Candida albicans [1] was 14 mm; with Saccharomyces cerevisiae [3] it was 16 mm; with Aspergillus niger [5], 0 mm; with Rhizopus arrhizus [9], 0 mm; in the test on Diutina rugosa [10], 0 mm. For the same compound, the zone of inhibition at 100 µg/disc in the test with Diutina rugosa [2] came to 0 mm; in the test with Rhizopus arrhizus [4], 0 mm; with Candida albicans [7] it was 10 mm; with Saccharomyces cerevisiae [8], 12 mm; with Aspergillus niger [11], 0 mm. Also, the MIC with Escherichia coli came out at 37.5 µg/mL (≈ 85.3 µM); in test [6] it was 150 µg/mL (≈ 341 µM); against Bacillus subtilis it was 150 µg/mL (≈ 341 µM); in the test with Pseudomonas aeruginosa it was 18.8 µg/mL (≈ 42.7 µM); against Klebsiella pneumoniae, 75 µg/mL (≈ 171 µM); against Staphylococcus aureus, 4.68 µg/mL (≈ 10.6 µM).
As for `Cc1[nH]c2ccccc2c1C(c1ccc(Cl)cc1)c1oc(CO)cc(=O)c1O` (centres undefined), the zone of inhibition at 150 µg/disc in the test on Candida albicans [1] was 0 mm; with Saccharomyces cerevisiae [3] it was 0 mm; in the test with Aspergillus niger [5], 12 mm; in the test on Rhizopus arrhizus [9], 10 mm; in the test on Diutina rugosa [10], 0 mm. In addition, the zone of inhibition at 100 µg/disc in the test with Diutina rugosa [2] worked out at 0 mm; with Rhizopus arrhizus [4], 7 mm; in the test with Candida albicans [7], 0 mm; in the test on Saccharomyces cerevisiae [8], 0 mm; in the test with Aspergillus niger [11], 8 mm. Further, the MIC in the test on Escherichia coli was determined as 18.8 µg/mL (≈ 47.4 µM); in test [6], 18.8 µg/mL (≈ 47.4 µM); with Bacillus subtilis, 150 µg/mL (≈ 379 µM); against Pseudomonas aeruginosa it was 18.8 µg/mL (≈ 47.4 µM); with Klebsiella pneumoniae, 75 µg/mL (≈ 189 µM); in the test with Staphylococcus aureus, 37.5 µg/mL (≈ 94.7 µM).
On to `Cc1[nH]c2ccccc2c1C(c1ccc2ccccc2c1)c1oc(CO)cc(=O)c1O` (centres undefined), for which the zone of inhibition at 150 µg/disc with Candida albicans [1], with Saccharomyces cerevisiae [3], in the test with Aspergillus niger [5], in the test on Rhizopus arrhizus [9] and in the test on Diutina rugosa [10] was 0 mm each time. The zone of inhibition at 100 µg/disc in the test on Diutina rugosa [2], with Rhizopus arrhizus [4], in the test with Candida albicans [7], in the test on Saccharomyces cerevisiae [8] and in the test on Aspergillus niger [11] was 0 mm throughout. Moreover, the MIC (with Escherichia coli; in [6]; with Bacillus subtilis; in the test with Pseudomonas aeruginosa; in the test on Klebsiella pneumoniae; against Staphylococcus aureus) was 150 µg/mL (≈ 365 µM) in each case.
On to `CN[C@@H]1[C@H](O[C@H]2[C@H](O[C@H]3[C@H](O)[C@@H](O)[C@H](N=C(N)N)[C@@H](O)[C@@H]3N=C(N)N)O[C@@H](C)[C@]2(O)C=O)O[C@@H](CO)[C@H](O)[C@H]1O` [STREPTOMYCIN], for which the MIC against Escherichia coli was found to be 6.25 µg/mL (≈ 10.7 µM); in [6] it was 3.12 µg/mL (≈ 5.37 µM); in the test on Bacillus subtilis it was 6.25 µg/mL (≈ 10.7 µM); against Pseudomonas aeruginosa it was 1.56 µg/mL (≈ 2.69 µM); against Klebsiella pneumoniae, 3.12 µg/mL (≈ 5.37 µM); against Staphylococcus aureus, 6.25 µg/mL (≈ 10.7 µM).
For the compound `C[C@@H]1[C@H](O)[C@@H](C)/C=C/C=C/C=C/C=C/C=C/C=C/C=C/[C@H](O[C@@H]2O[C@H](C)[C@@H](O)[C@H](N)[C@@H]2O)C[C@@H]2O[C@](O)(C[C@@H](O)C[C@@H](O)[C@H](O)CC[C@@H](O)C[C@@H](O)CC(=O)O[C@H]1C)C[C@H](O)[C@H]2C(=O)O` [AMPHOTERICIN B], the zone of inhibition at 100 µg/disc in the test on Diutina rugosa [2] came to 22 mm; in the test on Rhizopus arrhizus [4], 24 mm; with Candida albicans [7] it was 23.5 mm; with Saccharomyces cerevisiae [8] it was 22 mm; in the test with Aspergillus niger [11], 25 mm.
Turning to `CC1(C)S[C@@H]2[C@H](NC(=O)Cc3ccccc3)C(=O)N2[C@H]1C(=O)O` [PENICILLIN G], the MIC in the test with Escherichia coli turned out to be 12.5 µg/mL (≈ 37.4 µM); in [6], 3.12 µg/mL (≈ 9.35 µM); against Bacillus subtilis, 1.56 µg/mL (≈ 4.67 µM); in the test on Pseudomonas aeruginosa, 12.5 µg/mL (≈ 37.4 µM); against Klebsiella pneumoniae it was 6.25 µg/mL (≈ 18.7 µM); against Staphylococcus aureus, 1.56 µg/mL (≈ 4.67 µM).
